The test system of assay [1] is Trypanosoma brucei rhodesiense. As to the kind of experiment: Trypanocidal activity against bloodstream form of Trypanosoma brucei rhodesiense STIB900 infected in NMRI mouse assessed as decrease in parasitemia at 20 mg/kg, ip qd administered for 4 days measured once per week until 60 days by microscopic analysis. Details: dose 20 mg/kg. It counts as functional, organism-based. In short, it runs like this:
(§1)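 Mice infected with T. b. rhodesiense STIB900 received one dose daily for 4 consecutive days, 4 mice per group. Diamidines were given intraperitoneally and prodrugs orally. The primary endpoint was cures per group: a mouse counted as cured if it survived 60 days post-infection without parasitemia relapse.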

In assay [2] the test system is Trypanosoma brucei rhodesiense. As to the kind of experiment: Trypanocidal activity against bloodstream form of Trypanosoma brucei rhodesiense STIB900 infected in NMRI mouse assessed as mean survival days at 20 mg/kg, ip qd administered for 4 days. The following applies: route intraperitoneal. It is filed as functional. In short, it runs like this: (§2)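 Mice infected with T. b. rhodesiense STIB900 (acute model) dosed once daily for 4 consecutive days, ip (diamidines) or oral (prodrugs). Cure means survival to 60 days post infection without parasitemia relapse. Mean survival days post infection are averaged over all mice, with cured mice counted as >60 days.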

Assay [3] deals with Trypanosoma brucei rhodesiense. The assay is described as follows: Trypanocidal activity against bloodstream form of Trypanosoma brucei rhodesiense STIB900 infected in NMRI mouse assessed as mean survival days at 5 mg/kg, ip qd administered for 4 days. It counts as functional. In short, it runs like this: as §2
In assay [4] the test system is Trypanosoma brucei rhodesiense. The assay is described as follows: Trypanocidal activity against bloodstream form of Trypanosoma brucei rhodesiense STIB900 infected in NMRI mouse assessed as mean survival days at 100 mg/kg, po qd administered for 4 days. It is filed as functional. In short, it runs like this:
as §2

For assay [5], the system named is Trypanosoma brucei rhodesiense. The assay is described as follows: Trypanocidal activity against bloodstream form of Trypanosoma brucei rhodesiense STIB900 infected in NMRI mouse assessed as decrease in parasitemia at 5 mg/kg, ip qd administered for 4 days measured once per week until 60 days by microscopic analysis. It is filed as functional, organism-based. Details: dose 5 mg/kg. In short, it runs like this: as §1

The test system of assay [6] is Trypanosoma brucei rhodesiense. The assay is described as follows: Trypanocidal activity against bloodstream form of Trypanosoma brucei rhodesiense STIB900 infected in NMRI mouse assessed as mean parasitemia relapse day at 5 mg/kg, ip qd administered for 4 days. Particulars: route intraperitoneal. It counts as functional. In short, it runs like this: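 Mice infected with STIB900 received 4 consecutive daily intraperitoneal doses, 4 mice per group. The secondary endpoint was mean relapse day post-infection, which separates weaker compounds; mice surviving 60 days without parasitemia relapse were scored as cured.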

Calls of active or inactive are those of the source. The rule behind the calls is not given here.

Consider `Cl.Cl.N=C(N)c1ccc(-c2cc(-c3cccc(C(=N)N)c3)no2)cc1`, for which the result in assay [1] was inactive. For the same molecule, the MSD in assay [2] is above 29.25 days.

For `Cl.Cl.N=C(N)c1ccc(-c2cc(-c3cccc(C(=N)N)c3)on2)cc1`, the MSD in assay [3] (route intraperitoneal) is above 49.25 days; in assay [2] it was above 51.25 days.

On to `COc1ccc(C(=N)N)cc1-c1cc(-c2ccc(C(=N)N)cc2)on1.Cl.Cl`, for which the outcome in assay [1] was Active. In addition, the MSD in assay [3] (route intraperitoneal) and in assay [2] was above 60 days in each case.

Take `COc1ccc(C(=N)N)cc1-c1cc(-c2ccc(C(=N)N)cc2)no1.Cl.Cl`: in assay [1], the outcome was Active. Besides, the MSD in assay [3] (route intraperitoneal) and in assay [2] was above 60 days in each case.

With `COc1cc(C(=N)N)ccc1-c1cc(-c2ccc(C(=N)N)cc2)no1.Cl.Cl`, the MSD is above 48.75 days in assay [3] (route intraperitoneal) and above 50.25 days in assay [2].

With `Cl.Cl.N/C(=N\O)c1ccc(-c2cc(-c3cccc(/C(N)=N/O)c3)on2)cc1`, the MSD in assay [4] is above 43.5 days.

Turning to `Cl.Cl.N=C(N)c1cccc(-c2cc(-c3cccc(C(=N)N)c3)on2)c1`, the values for the MSD in assay [3] (route intraperitoneal) and in assay [2] were 21.75 days and above 58 days, respectively. Moreover, the outcome in assay [5] was inactive.

As to `Cl.Cl.N/C(=N\O)c1ccc(-c2cc(-c3ccc(/C(N)=N/O)cc3)on2)cc1`, the MSD in assay [4] was above 40.5 days.

As to `Cl.Cl.Cl.N=C(N)c1cccc(-c2cc(-c3ccc(C(=N)N)cc3Cl)on2)c1`, the Time in assay [6] stood at 16 days. Further, the outcome in assay [1] was Active. Besides, the MSD result in assay [3] is “inactive”. For the same molecule, the MSD in assay [2] is above 60 days.

(Values after ChEMBL document CHEMBL3102749, “Antiprotozoal activity of dicationic 3,5-diphenylisoxazoles, their prodrugs and aza-analogues” (Bioorg Med Chem, 2014).)
